In ChEMBL document CHEMBL5150021, “Identification of 5-(Aryl/Heteroaryl)amino-4-quinolones as Potent Membrane-Disrupting Agents to Combat Antibiotic-Resistant Gram-Positive Bacteria” (J Med Chem, 2022):
Values after ≈ are worked out from the molar mass of the structure shown. Active and inactive are the calls of the source. No cut-off for these calls is given here.

How the values were obtained:
Staphylococcus aureus [1] = test: Antibacterial activity against methicillin resistant Staphylococcus aureus FPR3757 assessed as inhibition of bacterial growth incubated for 24 hrs by CLSI based method; format: functional; conditions: read-out: MIC100
In short: (§1)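 It was mixed 1:1 with twofold serial compound dilutions and incubated stationary at 37 °C for 24 h. MIC was the lowest concentration giving complete inhibition of observable growth, with an oxacillin control.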

Enterococcus faecalis [2] = test: Antibacterial activity against Enterococcus faecalis ATCC700802 assessed as inhibition of bacterial growth incubated for 24 hrs by CLSI based method; format: functional
In short: (§2)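 Broth microdilution per CLSI. Equal volume of twofold serial compound dilutions added. Incubated stationary at 37 °C for 24 h. MIC taken as lowest concentration giving complete inhibition of visible growth. Oxacillin control for Gram-positives, ceftriaxone for Gram-negatives.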

Enterococcus faecium = test: Antibacterial activity against Enterococcus faecium ATCC19579 assessed as inhibition of bacterial growth incubated for 24 hrs by CLSI based method; format: functional; in short: as §2
Staphylococcus aureus [3] = test: Antibacterial activity against methicillin-resistant Staphylococcus aureus COL assessed as inhibition of bacterial growth incubated for 24 hrs by CLSI based method; format: functional; in short: as §2
Candida albicans = test: Antifungal activity against Candida albicans SC5314 assessed as inhibition of bacterial growth incubated for 24 hrs by CLSI based method; format: functional
In short: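 Broth microdilution per CLSI. It is mixed 1:1 with twofold serial compound dilutions and incubated stationary at 35 °C for 24 h. MIC is read as the lowest concentration with no observable growth.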

Staphylococcus simulans [4] = test: Antibacterial activity against Staphylococcus simulans assessed as inhibition of cell wall synthesis at 5 times MIC measured upto 60 mins by [3H]-glucosamine incorporation based scintillation counter analysis; format: functional; conditions: 1 h
In short: (§3)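 Aliquots taken 0–60 min, precipitated with ice-cold 10% TCA, filtered, washed, scintillation counted. Percent inhibition is relative to DMSO control at 60 min; triplicate.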

Staphylococcus simulans [5] = test: Antibacterial activity against Staphylococcus simulans assessed as inhibition of RNA synthesis at 5 times MIC measured upto 60 mins by [3H]-uridine incorporation based scintillation counter analysis; format: functional; conditions: 1 h; in short: as §3
Staphylococcus aureus [6] = test: Antibacterial activity against methicillin-resistant Staphylococcus aureus N315 assessed as inhibition of bacterial growth incubated for 24 hrs by CLSI based method; format: functional; in short: as §2
Staphylococcus aureus [7] = test: Antibacterial activity against methicillin resistant Staphylococcus aureus FPR3757 assessed as inhibition of bacterial growth incubated for 24 hrs in presence of 10% FBS by CLSI based method; format: functional
In short: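 CLSI broth microdilution against MRSA FPR3757 (USA300) in Mueller–Hinton broth supplemented with 10% serum (fetal bovine or mouse). Inoculum 10⁶ CFU/mL with twofold serial compound dilutions, stationary incubation at 37 °C for 24 h. MIC read as lowest concentration with complete inhibition of visible growth.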

Cell membrane [8] = test: Induction of cell membrane damage in Staphylococcus aureus USA300 assessed as mesosome-like membrane inclusions at 1 times MIC measured after 1 hrs by TEM analysis
In short: (§4)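 Fixed in glutaraldehyde/paraformaldehyde in cacodylate pH 7.4, post-fixed with osmium tetroxide, stained with uranyl acetate, resin-embedded, thin-sectioned and imaged by TEM.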

[9] = Induction of drug resistance in Staphylococcus aureus FPR3757 assessed as increase in MIC incubated for 65 days (reference value: 0.25 ug/ml); format: functional; conditions: FPR3757, 1560 h, time 65 day
Staphylococcus aureus [10] = test: Antibacterial activity against community-associated methicillin-resistant Staphylococcus aureus USA300 FPR3757 assessed as inhibition of bacterial growth incubated for 24 hrs by CLSI based method; format: functional; in short: as §1
Klebsiella pneumoniae = test: Antibacterial activity against Klebsiella pneumoniae 7117 assessed as inhibition of bacterial growth incubated for 24 hrs by CLSI based method; format: functional; in short: as §2
Staphylococcus simulans [11] = test: Antibacterial activity against Staphylococcus simulans assessed as inhibition of protein synthesis at 5 times MIC measured upto 60 mins by [3H]-L-isoleucine incorporation based scintillation counter analysis; format: functional; conditions: 1 h; in short: as §3
Staphylococcus aureus [12] = test: Antibacterial activity against methicillin-resistant Staphylococcus aureus NRS71 assessed as inhibition of bacterial growth incubated for 24 hrs by CLSI based method; format: functional; in short: as §2
Cell membrane [13] = test: Induction of cell membrane damage in Staphylococcus aureus USA300 assessed as cross-wall-septum formation with reduced splitting at 1 times MIC measured after 10 mins by TEM analysis; format: subcellular
Staphylococcus simulans [14] = test: Antibacterial activity against Staphylococcus simulans assessed as inhibition of protein synthesis at 0.5 to 5 times MIC measured upto 60 mins by [3H]-L-isoleucine incorporation based scintillation counter analysis; format: functional, organism-based; conditions: DDE = dose-dependent effect
In short: (§5)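 S. simulans was grown in cation-adjusted Mueller–Hinton medium at 37 °C. […] Samples were taken at 0–60 min, precipitated with ice-cold 10% TCA, filtered and counted. Inhibition at 60 min is relative to DMSO control; triplicate.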

Staphylococcus aureus [15] = test: Antibacterial activity against methicillin-resistant Staphylococcus aureus MW2 assessed as inhibition of bacterial growth incubated for 24 hrs by CLSI based method; format: functional; in short: as §2
Enterobacter cloacae = test: Antibacterial activity against Enterobacter cloacae ND-21 assessed as inhibition of bacterial growth incubated for 24 hrs by CLSI based method; format: functional; in short: as §2
Staphylococcus aureus [16] = test: microbe, parasite or virus in culture; conditions: USA300 FPR3757, 24 h
Staphylococcus simulans [17] = test: Antibacterial activity against Staphylococcus simulans assessed as inhibition of DNA synthesis at 5 times MIC measured upto 60 mins by [3H]-thymidine incorporation based scintillation counter analysis; format: functional; conditions: 1 h; in short: as §3
Staphylococcus simulans [18] = test: Antibacterial activity against Staphylococcus simulans assessed as inhibition of DNA synthesis at 0.5 to 5 times MIC measured upto 60 mins by [3H]-thymidine incorporation based scintillation counter analysis; format: functional, organism-based; conditions: DDE = dose-dependent effect; in short: as §5
Cell membrane [19] = test: Induction of cell membrane damage in Staphylococcus aureus USA300 assessed as bulging of the septum at 1 times MIC measured after 1 hrs by TEM analysis; in short: as §4
[20] = system: Staphylococcus epidermidis; test: Antibacterial activity against Staphylococcus epidermidis NIF104008 assessed as inhibition of bacterial growth incubated for 24 hrs by CLSI based method; format: functional; in short: as §2
Enterococcus faecalis [21] = test: Antibacterial activity against Enterococcus faecalis DHMC #1 assessed as inhibition of bacterial growth incubated for 24 hrs by CLSI based method; format: functional; in short: as §2
Cell membrane [22] = test: Induction of cell membrane damage in Staphylococcus aureus USA300 assessed as membrane wrinkling at 1 times MIC measured after 1 hrs by TEM analysis; in short: as §4
Escherichia coli = test: Antibacterial activity against Escherichia coli DHMC-1 assessed as inhibition of bacterial growth incubated for 24 hrs by CLSI based method; format: functional; in short: as §2
Staphylococcus simulans [23] = test: Antibacterial activity against Staphylococcus simulans assessed as inhibition of RNA synthesis at 0.5 to 5 times MIC measured upto 60 mins by [3H]-uridine incorporation based scintillation counter analysis; format: functional, organism-based; conditions: DDE = dose-dependent effect; in short: as §5

`FC(F)(F)c1ccc2c(Nc3cccc4[nH]ncc34)cc(C(F)(F)F)nc2c1` showed an MIC (Staphylococcus aureus [1]) of over 32 µg/mL.
With `Fc1ccc2c(Nc3cccc(OC(F)(F)F)c3)cc(C(F)(F)F)nc2c1` the MIC (Staphylococcus aureus [1]) was 2 µg/mL (≈ 5.12 µM).
`COc1ccc2c(Nc3cccc(OC(F)(F)F)c3)cc(C(F)(F)F)nc2c1` showed an MIC (Staphylococcus aureus [1]) of over 32 µg/mL.
Work on `CN(C)S(=O)(=O)c1ccc2c(Nc3cccc(OC(F)(F)F)c3)cc(C(F)(F)F)nc2c1` yielded an MIC (Staphylococcus aureus [1]) of 8 µg/mL (≈ 16.7 µM).
`O=c1cc(C(F)(F)F)[nH]c2cc(C(F)(F)F)cc(Nc3cccc4[nH]ncc34)c12` showed an MIC (Staphylococcus aureus [1]) of 2 µg/mL (≈ 4.85 µM).
In the case of `FC(F)(F)c1ccc(Nc2cc(C(F)(F)F)nc3cc(C(F)(F)F)ccc23)nc1`, the MIC (Enterococcus faecalis [2]) is reported as 16 µg/mL (≈ 37.6 µM), the MIC (Enterococcus faecium) is reported as 1 µg/mL (≈ 2.35 µM) and the MIC (Staphylococcus aureus [3]) is reported as 0.25 µg/mL (≈ 0.588 µM). The MIC (Candida albicans) was over 256 µg/mL, the “inhibition (INH)” value (Staphylococcus simulans [4]) was 100% and the “inhibition (INH)” value (Staphylococcus simulans [5]) was 100%. For the same compound, the MIC (Staphylococcus aureus [6]) was 0.25 µg/mL (≈ 0.588 µM), the MIC (Staphylococcus aureus [7]) was 4 µg/mL and the Activity (Cell membrane [8]) was “Active”. For the same compound, the MIC [9] was 0.5 µg/mL, the MIC (Staphylococcus aureus [10]) was 0.25 µg/mL (≈ 0.588 µM) and the MIC (Klebsiella pneumoniae) was over 128 µg/mL. For the same compound, the “inhibition (INH)” value (Staphylococcus simulans [11]) was 100%, the MIC (Staphylococcus aureus [12]) was 0.25 µg/mL (≈ 0.588 µM) and the Activity (Cell membrane [13]) was “Active”. The inhibition (Staphylococcus simulans [14]) was “Dde”, the MIC (Staphylococcus aureus [15]) was 0.125 µg/mL (≈ 0.294 µM) and the MIC (Enterobacter cloacae) was over 128 µg/mL. For the same compound, the MBC (Staphylococcus aureus [16]) was 8 µg/mL (≈ 18.8 µM), the “inhibition (INH)” value (Staphylococcus simulans [17]) was 100% and the inhibition (Staphylococcus simulans [18]) was “Dde”. For the same compound, the Activity (Cell membrane [19]) was “Active”, the MIC [20] was 0.125 µg/mL (≈ 0.294 µM) and the MIC (Enterococcus faecalis [21]) was 1 µg/mL (≈ 2.35 µM). The MIC (Staphylococcus aureus [1]) was 0.25 µg/mL (≈ 0.588 µM), the Activity (Cell membrane [22]) was “Active” and the MIC (Escherichia coli) was over 128 µg/mL. The inhibition (Staphylococcus simulans [23]) was “Dde”.
